Reference: ChEMBL document CHEMBL5120856, “New salicylic acid derivatives, double inhibitors of glycolate oxidase and lactate dehydrogenase, as effective agents decreasing oxalate production” (Eur J Med Chem, 2022)
pIC50, pKi: −log10 of the molar value. Calls of active or inactive are those of the source. The calls are words filed in the database; no cut-off is given here.

Experiments:
[1] = biological target: T1, 2-Hydroxyacid oxidase 1 (Homo sapiens, UniProt Q9UJM8); experiment: Inhibition of N-terminal His-tagged human recombinant glycolate oxidase expressed in Escherichia coli BL21 (DE3) cells using glycolate as substrate preincubated for 10 mins followed by substrate addition and measured after 10 mins by Amplex red and horseradish peroxidase based fluorescence assay
T1 sequence (Q9UJM8 whole entry): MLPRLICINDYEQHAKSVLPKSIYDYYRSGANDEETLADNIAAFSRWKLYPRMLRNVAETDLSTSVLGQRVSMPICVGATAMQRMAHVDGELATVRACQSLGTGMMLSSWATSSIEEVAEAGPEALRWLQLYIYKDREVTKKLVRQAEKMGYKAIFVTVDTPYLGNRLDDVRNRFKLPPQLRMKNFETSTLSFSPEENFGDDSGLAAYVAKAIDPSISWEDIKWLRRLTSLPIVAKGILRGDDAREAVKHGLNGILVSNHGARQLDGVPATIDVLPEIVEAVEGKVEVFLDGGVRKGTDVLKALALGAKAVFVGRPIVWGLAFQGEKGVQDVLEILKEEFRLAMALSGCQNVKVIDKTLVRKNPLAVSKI

[2] = biological target: T2, 2-Hydroxyacid oxidase 1 (Mus musculus, UniProt Q9WU19); experiment: Inhibition of N-terminal His-tagged mouse recombinant glycolate oxidase expressed in Escherichia coli BL21 (DE3) cells using glycolate as substrate preincubated for 10 mins followed by substrate addition and measured after 10 mins by Amplex red and horseradish peroxidase based fluorescence assay
T2 sequence (Q9WU19 whole entry): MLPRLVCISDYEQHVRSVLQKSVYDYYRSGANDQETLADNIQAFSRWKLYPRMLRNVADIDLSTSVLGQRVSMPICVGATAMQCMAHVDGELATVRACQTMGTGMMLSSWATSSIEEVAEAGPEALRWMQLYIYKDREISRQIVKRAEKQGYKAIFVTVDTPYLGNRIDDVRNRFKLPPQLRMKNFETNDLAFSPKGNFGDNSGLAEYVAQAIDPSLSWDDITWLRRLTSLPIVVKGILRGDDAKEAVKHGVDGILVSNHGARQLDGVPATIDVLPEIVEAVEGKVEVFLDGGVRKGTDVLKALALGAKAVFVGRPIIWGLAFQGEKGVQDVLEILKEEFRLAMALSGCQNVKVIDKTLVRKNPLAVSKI

[3] = biological target: T3, L-lactate dehydrogenase A chain (Homo sapiens, UniProt P00338); experiment: Inhibition of human recombinant LDHA using pyruvate as substrate preincubated for 10 mins followed by substrate addition and measured every 60 sec for 10 mins in the presence of NADH by fluorescence assay
[4] = biological target: L-lactate dehydrogenase B chain (Homo sapiens, UniProt P07195); experiment: Inhibition of human recombinant LDHB using pyruvate as substrate preincubated for 10 mins followed by substrate addition and measured every 60 sec for 10 mins in the presence of NADH by fluorescence assay
[5] = system: Hepatocyte; experiment: Inhibition of GO/LDHA in hyperoxaluric-primary hepatocyte isolated from Agxt1 knockdown PH1 C57BL/6 mouse assessed as relative oxalate output at 10 uM measured at 24 hrs in the presence of glycolate relative to control; type: cell-based
In short: (§1)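 Agxt1-/- mouse primary hepatocytes cultured with 5 mM glycolate, inhibitor at 10 μM; extracellular oxalate measured by colorimetric kit 24 and 48 h after inhibitor addition; relative oxalate = oxalate with inhibitor over oxalate without inhibitor; negative values mean below detection limit; mean of three/four replicates ± SD.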

[6] = system: Hepatocyte; experiment: Inhibition of GO/LDHA in hyperoxaluric-primary hepatocyte isolated from Agxt1 knockdown PH1 C57BL/6 mouse assessed as relative oxalate output at 10 uM measured at 48 hrs in the presence of glycolate relative to control; type: cell-based; in short: as §1
[7] = system: Hepatocyte; experiment: Inhibition of GO/LDHA in hyperoxaluric-primary hepatocyte isolated from Grhpr-knockdown PH2 C57BL/6 mouse assessed as relative oxalate output at 10 uM measured at 24 hrs in the presence of glycolate relative to control; type: cell-based
In short: (§2)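 Grhpr-/- mouse primary hepatocytes cultured with 10 mM glycolate, inhibitor at 10 μM; extracellular oxalate determined colorimetrically at 24 and 48 h post-treatment, expressed relative to untreated medium (RO); negative RO means below detection limit; three/four replicates, mean ± SD.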

[8] = system: Hepatocyte; experiment: Inhibition of GO/LDHA in hyperoxaluric-primary hepatocyte isolated from Grhpr-knockdown PH2 C57BL/6 mouse assessed as relative oxalate output at 10 uM measured at 48 hrs in the presence of glycolate relative to control; type: cell-based; in short: as §2
[9] = system: Hepatocyte; experiment: Inhibition of GO/LDHA in hyperoxaluric-primary hepatocyte isolated from Hoga1-knockdown PH3 C57BL/6 mouse assessed as relative oxalate output at 10 uM measured at 24 hrs in the presence of hydroxyproline relative to control; type: cell-based
In short: (§3)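 Hoga1-/- mouse primary hepatocytes challenged with 10 mM hydroxyproline, inhibitor 10 μM; extracellular oxalate measured by colorimetric kit 24 and 48 h after dosing, given as ratio to oxalate without inhibitor; negative values are below detection limit; mean of three/four replicates ± SD.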

[10] = system: Hepatocyte; experiment: Inhibition of GO/LDHA in hyperoxaluric-primary hepatocyte isolated from Hoga1-knockdown PH3 C57BL/6 mouse assessed as relative oxalate output at 10 uM measured at 48 hrs in the presence of hydroxyproline relative to control; type: cell-based; in short: as §3
[11] = system: Hepatocyte; experiment: Cytotoxicity against hyperoxaluric-primary hepatocyte isolated from Hoga1-knockdown PH3 C57BL/6 mouse assessed as cell death at 10 uM by MTS assay; type: toxicity, cell-based; details: hepatocytes, Hoga1-knockdown PH3, 10 µM
In short: (§4)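 Primary hepatocytes from Agxt1-/- (PH1, 5 mM glycolate), Grhpr-/- (PH2, 10 mM glycolate) or Hoga1-/- (PH3, 10 mM hydroxyproline) mice, incubated with inhibitor at 10 μM; viability followed through the oxalate assay by MTS tetrazolium method.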

[12] = system: Hepatocyte; experiment: Cytotoxicity against hyperoxaluric-primary hepatocyte isolated from Grhpr-knockdown PH2 C57BL/6 mouse assessed as cell death at 10 uM by MTS assay; type: toxicity, cell-based; details: hepatocytes, Grhpr-knockdown PH2 (primary hyperoxaluria type 2); in short: as §4
[13] = system: Hepatocyte; experiment: Cytotoxicity against hyperoxaluric-primary hepatocyte isolated from Agxt1-knockdown PH1 C57BL/6 mouse assessed as cell death at 10 uM by MTS assay; type: toxicity, cell-based; details: hepatocytes, Agxt1-knockdown PH1, 10 µM; in short: as §4
[14] = biological target: T4, Prostaglandin G/H synthase 2 (Homo sapiens, UniProt P35354); experiment: Inhibition of human COX-2 using arachidonic acid as substrate measured every 60 sec for 10 mins by fluorescence based assay
T4 sequence (P35354 whole entry): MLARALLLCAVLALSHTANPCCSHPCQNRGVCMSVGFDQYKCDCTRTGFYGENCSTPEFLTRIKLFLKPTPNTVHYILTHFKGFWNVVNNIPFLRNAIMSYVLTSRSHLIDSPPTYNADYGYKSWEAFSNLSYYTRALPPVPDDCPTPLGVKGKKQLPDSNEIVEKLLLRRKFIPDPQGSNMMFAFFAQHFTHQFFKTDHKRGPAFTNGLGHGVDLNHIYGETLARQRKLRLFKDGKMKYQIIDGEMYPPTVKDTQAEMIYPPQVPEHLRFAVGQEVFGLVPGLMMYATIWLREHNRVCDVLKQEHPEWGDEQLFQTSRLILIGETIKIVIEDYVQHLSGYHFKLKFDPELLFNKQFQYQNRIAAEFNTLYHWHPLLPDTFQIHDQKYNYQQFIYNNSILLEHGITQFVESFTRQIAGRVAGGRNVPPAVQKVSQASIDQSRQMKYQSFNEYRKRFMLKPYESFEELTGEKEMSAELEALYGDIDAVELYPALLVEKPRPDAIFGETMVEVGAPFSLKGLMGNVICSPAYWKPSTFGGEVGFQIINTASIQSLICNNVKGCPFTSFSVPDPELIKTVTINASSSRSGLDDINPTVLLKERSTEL

[15] = system: HEK293; experiment: Cytotoxicity against HEK293 cells assessed as reduction in cell viability upto 50 uM measured after 48 hrs by MTT assay; type: toxicity, cell-based; details: human, hek293, 48 h
[16] = biological target: T1, 2-Hydroxyacid oxidase 1; experiment: Non-competitive mixed inhibition of N-terminal His-tagged human recombinant glycolate oxidase expressed in Escherichia coli BL21 (DE3) cells assessed as inhibition constant using varying concentration of glycolate as substrate measured every 60 sec for 15 mins by Amplex red and horseradish peroxidase based fluorescence assay
[17] = biological target: T3, L-lactate dehydrogenase A chain; experiment: Non-competitive inhibition of human recombinant LDHA assessed as inhibition constant using varying concentration of pyruvate as substrate preincubated for 10 mins followed by substrate addition and measured every 60 sec for 10 mins in the presence of NADH by fluorescence assay
[18] = biological target: T5, 2-Hydroxyacid oxidase 1 (Homo sapiens) (UniProt Q9UJM8); experiment: Non-competitive mixed inhibition of N-terminal His-tagged human recombinant glycolate oxidase expressed in Escherichia coli BL21 (DE3) cells assessed as decrease in Vmax with increase in apparent Km using glycolate as substrate upto 60 microM
T5 sequence (whole entry): T1 sequence (Q9UJM8 whole entry)

[19] = biological target: T3, L-lactate dehydrogenase A chain; experiment: Non-competitive inhibition of human recombinant LDHA assessed as decrease in Vmax with no effect on Km using pyruvate as substrate upto 20 uM

Sequence of L-lactate dehydrogenase B chain (P07195 whole entry): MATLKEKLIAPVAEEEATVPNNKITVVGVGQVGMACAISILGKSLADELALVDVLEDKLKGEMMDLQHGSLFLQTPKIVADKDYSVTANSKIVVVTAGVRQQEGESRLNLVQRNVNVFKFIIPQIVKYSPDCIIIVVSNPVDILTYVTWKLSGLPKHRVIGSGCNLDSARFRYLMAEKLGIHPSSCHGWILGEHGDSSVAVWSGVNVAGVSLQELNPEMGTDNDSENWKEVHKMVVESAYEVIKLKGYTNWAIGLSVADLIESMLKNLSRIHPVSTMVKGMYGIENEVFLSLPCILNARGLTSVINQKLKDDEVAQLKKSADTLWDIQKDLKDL

Row | pIC50 [1] | pIC50 [2] | pIC50 [3] | pIC50 [4] | pIC50 [14] | pKi [16] | pKi [17] | inhibition [18] | inhibition [19] | SMILES | fold change (FC) [5] | fold change (FC) [6] | fold change (FC) [7] | fold change (FC) [8] | fold change (FC) [9] | fold change (FC) [10] | Activity [11] | Activity [12] | Activity [13] | Activity [15]
1 | 5.62 | 5.89 | 6.30 | 6.52 | 4.44 | – | – | – | – | C#CCCCC(=O)Nc1ccc(C(=O)c2ccc(NCc3ccc(-c4ccc(O)c(C(=O)O)c4)o3)cc2)cc1.N | 0.5 | 0.79 | 0.4 | 0.52 | 0.2 | 0.14 | Non-Toxic | Non-Toxic | Non-Toxic | Non-Toxic
2 | 5.38 | 5.51 | 6.22 | 5.96 | 4.46 | 5.96 | 6.05 | Active | Active | N.O=C(O)c1cc(-c2ccc(CNc3ccc(Br)cc3)o2)ccc1O | 0.19 | 0.57 | 0.41 | 0.56 | 0.26 | 0.18 | Non-Toxic | Non-Toxic | Non-Toxic | Non-Toxic
